hERG rescue – compounds protecting human hERG from proarrhythmic drug block. 310,000 tested, 0.51% active. CHO-hERG, FluxOR thallium flux, dofetilide IC70 present. activation (rescue from dofetilide block), less the hit threshold, % at 10 µM;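 active means activation above the mean of controls blocked by dofetilide plus 5 SD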;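 further: thallium influx through hERG after potassium depolarization seen as dye fluorescence rise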
KCNK9 block – blocks the human KCNK9 two-pore domain potassium channel; HEK293 KCNK9, FluxOR thallium flux fluorescence; hits give low values; B-score at 10 µM; 310,000 tested, 1.2% active;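 active means ratio B-score over 3 SD below the library mean, with starting fluorescence within 5 SD of its mean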;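 further: negative B-score means less thallium flux so channel inhibition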
Cl transport mod – modulates chloride dependent transport by human KCC2; B-score of Tl+ flux slope (higher = more flux/activation; lower = inhibition) at 10 µM; 190,000 tested, 2.2% active; AID 1456; KCC2 cells, thallium flux FluoZin-2 fluorescence; Q9H2X9;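 active means thallium flux slope and its plate-corrected score both differing from the plate sample mean at a set confidence after two filtering rounds, in either direction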;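 further: slope of fluorescence scaled to starting intensity during 10 to 20 s after thallium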
KCNQ1 inh – human KCNQ1 channel inhibition. P51787. B-score at 10 µM. 310,000 tested, 1.3% active. AID 2642. CHO-K1 KCNQ1, FluxOR thallium flux fluorescence; hits give high values;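 active means compounds whose thallium flux B-score, printed positive for inhibition, exceeds three library SD while starting fluorescence stays within three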;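 further: channel opened by potassium depolarization with thallium stimulus after 20 min compound exposure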
KCNQ1 pot – potentiators or activators of human KCNQ1 potassium channel | P51787 | CHO-K1 KCNQ1, thallium flux FluxOR fluorescence; hits give high values | AID 2648 | B-score at 10 µM | 310,000 tested, 0.35% active;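 active means fluorescence ratio B-score, a plate-corrected score, at least three library SD, with initial intensity B-score within 5 SD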
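assay system = CHO-K1 cells stably expressing KCNQ1 | medium = assay buffer, equal DMSO in all wells | timing = 37 °C overnight plating, 90-min dark dye load, 20-min compound pretreatment | measured by = kinetic FluxOR thallium fluorescence, 10-s 1-Hz baseline, 110-s post-stimulus read | measure = fluorescence change relative to baseline, converted to B score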
KCNK3 block – human KCNK3 channel inhibition, primary screen. CHO-KCNK3 thallium flux, FluxOR fluorescence; hits give low values. AID 602410. O14649. B-score at 10 µM. 340,000 tested, 0.84% active;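 active means B-score under library mean minus 4 SD, starting fluorescence ratio at most library mean plus 5 SD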;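 further: more negative B-score means stronger inhibition of thallium flux through KCNK3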
Target sequence (O14649 whole entry, looked up): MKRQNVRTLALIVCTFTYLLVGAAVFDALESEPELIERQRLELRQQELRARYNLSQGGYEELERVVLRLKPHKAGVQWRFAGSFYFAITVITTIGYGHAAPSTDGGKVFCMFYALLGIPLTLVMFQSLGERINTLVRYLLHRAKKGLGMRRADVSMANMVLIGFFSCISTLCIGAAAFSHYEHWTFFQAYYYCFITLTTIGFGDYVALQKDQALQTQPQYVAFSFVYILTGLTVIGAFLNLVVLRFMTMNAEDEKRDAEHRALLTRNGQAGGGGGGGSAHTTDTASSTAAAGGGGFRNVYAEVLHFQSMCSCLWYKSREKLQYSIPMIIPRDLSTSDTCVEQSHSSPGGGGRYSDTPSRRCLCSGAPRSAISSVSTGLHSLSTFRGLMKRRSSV
KCNK9 inh conf – human KCNK9 inhibitor confirmation | shares compounds with KCNK9 block | HEK293 KCNK9 cells, FluxOR thallium flux fluorescence | inhibition, % at 10 µM | 4,900 tested, 43% active | AID 492992;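 active means thallium signal inhibited by more than 5 SD of the compound-free buffer control wells, on both duplicate plates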;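 further: 0% = assay buffer control wells without compound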
Kir21 sel – mouse Kir2.1 off-target activity of KCNK9 modulators; shares compounds with KCNK9 block; Kir2.1 cells, FluxOR thallium flux fluorescence; inhibition, % at 10 µM; 4,900 tested, 4% active;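 active means thallium signal drop more than 5 SD beyond the mean of the no-compound control wells, seen in both duplicate plates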;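 further: signal is fluorescence rise after thallium addition divided by baseline fluorescence; plate controls were assay buffer only for no effect and full block by chlorpromazine control for full effect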
HEK293 Tl ctr – non-induced cell nonspecific activity of KCNK9 modulators; shares compounds with KCNK9 block; non-induced KCNK9-HEK293, FluxOR thallium flux; inhibition, % at 10 µM; 4,900 tested, 40% active; AID 492997;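 active means thallium signal drop beyond 5 SD of the untreated control mean, on both duplicate plates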;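 further: plate controls were buffer only IC0 wells for no effect and SID17386958 at its maximal inhibitory level for full effect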
* hit, by the source's call; i = inactive; x = not tested or not shown. Shown are actives, neighbours in structure and some others; about 4.1% of the full set was active somewhere.

SMILES	hERG rescue	KCNK9 block	Cl transport mod	KCNQ1 inh	KCNQ1 pot	KCNK3 block	KCNK9 inh conf	Kir21 sel	HEK293 Tl ctr
COc1ccccc1C(=O)Nc1ccc(Cc2ccncc2)cc1	-15	i	-1.3	i	i	i	x	x	x
COc1ccc(C(=O)NNC(=O)c2ccc(C(C)(C)C)cc2)cc1	-4	i	-1.3	i	i	i	x	x	x
COc1ccc(OC)c(NC(=O)c2ccc(-c3cccs3)cc2)c1	-5	-13*	0.048	i	i	i	66%*	i	35%*
O=C(c1ccc2[nH]ccc2c1)N1CCCC(Nc2ccccc2)C1 (stereo not drawn)	-7	i	x	i	i	i	x	x	x
Cc1ccccc1CCN1CCCC(CN(C)C(=O)C(=O)c2ccco2)C1 (stereo not drawn)	-8	i	x	i	i	i	x	x	x
Cc1ccn2c(/C=N/OCc3cccc(F)c3)c(-c3ccc(Cl)cc3)nc2c1	-16	-8.4*	1.4	i	i	i	i	i	33%*
O=C(CCNC(=O)c1ccccc1)NNC(=O)c1ccccc1Br	x	x	x	x	x	i	x	x	x
COc1ccc(NC2CCCN(C(=O)CCN3CCCO3)C2)cc1 (stereo not drawn)	-9	i	x	i	i	i	x	x	x
Cc1nn(Cc2ccc(C(=O)N/N=C/c3ccncc3)o2)c(C)c1Cl	-12	i	x	i	i	i	x	x	x
COc1ccc(C(=O)OC(C(=O)c2ccc(C)cc2)c2ccccc2)cc1 (stereo not drawn)	-11	-15*	0.17	i	i	i	65%*	i	32%*
CC1CC(C)CN(S(=O)(=O)c2ccc(C(=O)N3CCN(c4ccccc4)CC3)cc2)C1 (stereo not drawn)	-5	i	-1.6	i	i	i	i	i	i
COc1cc(C(=O)O)ccc1OCc1ccncc1	1	i	x	i	i	i	x	x	x
O=S(=O)(NCCSCc1c(Cl)cccc1Cl)c1ccc2c(c1)OCCO2	-14	i	-0.5	i	i	i	x	x	x
Brc1ccsc1/C=N/Nc1ccccc1	-4	i	x	i	i	i	x	x	x
CCN1C(=O)C(CC(=O)Nc2ccc(F)cc2)N(Cc2ccco2)C1=S (stereo not drawn)	-10	i	0.024	i	i	i	x	x	x
N#Cc1nc(-c2ccc(Cl)cc2)oc1N1CCCCC1	-2	-8.3*	1.7	i	i	i	i	i	30%*
COc1ccc(NC2CCCN(C(=O)CCN3CCOCC3)C2)cc1 (stereo not drawn)	-8	i	x	i	i	i	x	x	x
CCOC(=O)c1cnn(-c2nc(SC)nc3sc4c(c23)CCCC4)c1N	9.2*	-16*	x	i	12*	i	66%*	i	33%*
CC1CCC(NC(=O)c2cc(Cl)nc3ccccc23)CC1 (stereo not drawn)	x	x	x	x	x	i	x	x	x
[O-]C1=N[N+](=C(c2ccccc2)c2ccccc2)C1	x	x	x	x	x	i	x	x	x
COc1ccc(C)cc1NC(=O)c1cc(S(=O)(=O)N2CCCCC2)ccc1N1CCOCC1	x	x	x	x	x	i	x	x	x
COc1cccc(-c2ncc3ccccc3c2COC(=O)c2ccc(F)cc2)c1	x	x	x	x	x	i	x	x	x
O=C(CC1CCCC1)N1CCCC(Nc2ccc(F)cc2)C1 (stereo not drawn)	-10	i	x	i	i	i	i	i	i
Cc1ccc(S(=O)(=O)Nc2ncccn2)cc1	-3	i	x	i	i	i	x	x	x
CC(C)(C)NC(=S)NC(=O)C12CCC3CC(CC(C3)C1)C2	-2	i	0.34	i	i	i	i	i	i
SMILES	hERG rescue	KCNK9 block	Cl transport mod	KCNQ1 inh	KCNQ1 pot	KCNK3 block	KCNK9 inh conf	Kir21 sel	HEK293 Tl ctr
CN(CC(=O)Nc1ccc(F)cc1)C(=O)CN1C(=O)c2ccccc2C1=O	x	x	x	x	x	i	x	x	x
CC(C)CN(C(=O)COC(=O)c1ccccc1SCC(=O)N1CCCC1)C1CCS(=O)(=O)C1 (stereo not drawn)	x	x	x	x	x	i	x	x	x
COc1ccc(Cn2c(O)c(/C=N/NC(=O)c3cccnc3)c3ccccc3c2=O)cc1	-23	i	-2.3	i	i	i	x	x	x
Cc1ccc2c(C)c(C(=O)N(Cc3ccncc3)CC3CCCO3)oc2c1C (stereo not drawn)	-5	i	x	i	i	i	x	x	x
CC[N+](C)(C)CC/C=C1/c2ccccc2Sc2ccc(Cl)cc21	-6	i	1.8	i	i	i	x	x	x
CC1CCCC(C)N1CC(O)COCc1ccccc1 (stereo not drawn)	-2	i	x	i	i	i	x	x	x
COc1ccc(NC(=S)Nc2ccc(C)c(Cl)c2)cc1OC	-8	i	x	i	i	i	x	x	x
Cn1c(Sc2ccc(Cl)cc2)c(C=O)c2ccccc21	-7	-8.2*	x	7*	i	i	57%*	i	46%*
Cn1cc(S(=O)(=O)NC[C@H]2O[C@@H](n3cnc4c(N)ncnc43)[C@H](O)[C@@H]2O)cn1	x	x	x	x	x	i	x	x	x
CN(C)c1cccc(C(=O)OCC(=O)N2CCc3ccccc3C2)c1	-8	i	-2.9	i	i	i	i	i	i
C#CCn1c(S(=O)(=O)Cc2ccc(C)cc2)nc(-c2ccccc2)c1-c1ccccc1	-14	-12*	-0.32	i	i	i	59%*	i	36%*
O=C(CN1C(=O)NC2(CCCC2)C1=O)OCc1c(F)cccc1Cl	-12	i	x	i	i	i	x	x	x
Cc1ccc(SCC(=O)O/N=C(\N)c2ccc([N+](=O)[O-])cc2)cc1	-10	i	-0.15	i	i	i	i	i	i
CCN(CC)S(=O)(=O)c1cccc(-c2n[nH]c(=S)n2/N=C/c2ccc(OC)cc2)c1	-7	i	1.2	i	i	i	x	x	x
Cc1cc(Cl)c(C)c(S(=O)(=O)N2CCN(CC(=O)N3CCOCC3)CC2)c1Cl	x	x	x	x	x	i	x	x	x
